The Cmax is the maximum level reached in the sampled fluid or tissue. For orientation: AUC(0-t) means the area under the concentration-time curve up to a stated or last time point. The term MRT last denotes a mean duration of stay, worked out from the concentration-time curve. The term IC50 denotes the concentration that inhibits the measured activity by half. A low value points to greater potency.

SMILES strings stand for the structures. Activity calls are given as the source filed them. The rule behind the calls is not given here. Bounds are passed on as bounds.

In data set [1] the test system is Mycobacterium tuberculosis. The data set can be described thus: Antimycobacterial activity against Mycobacterium tuberculosis H37Rv infected in BALB/c mouse model assessed as protection against mouse mortality at 12.5 to 100 mg/kg administered daily via oral gavage for 5 days per week measured after 14 to 28 days post dosage. In kind it is functional, organism-based.

Data set [2] can be described thus: Cmax in BALB/c mouse lung at 100 mg/kg administered via oral gavage after 0.25 to 24 hrs by LC-MS analysis. It is filed as ADME, organism-based. On the set-up: dose 100 mg/kg, route oral. In short, it runs like this:
(§1)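 Female BALB/c mice (20 g), single oral gavage dose of 100 mg/kg. Cardiac blood and lungs taken at 0, 0.25, 0.5, 1, 2, 4, 8 and 24 h (n = 3 per time point). Plasma separated by centrifugation; lungs bead-beaten in water and supernatant recovered. Drug quantified by LC-MS/MS against an indole-2-carboxamide internal standard. Parameters derived by noncompartmental analysis.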

The nature of data set [3]: Mutagenicity in Salmonella typhimurium TA1537. It is filed as toxicity. The settings on record: salmonella enterica subsp. enterica serovar typhimurium.
Data set [4] is described as follows: Mutagenicity in Salmonella typhimurium TA98 assessed as increase in ratio of revertant colonies at 5000 microg/plate in presence of S9 liver fraction relative to control. It is filed as toxicity, subcellular. To be noted: salmonella enterica subsp. enterica serovar typhimurium. In short, it runs like this: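 Bacterial reverse mutation test in S. typhimurium TA98 with S9 liver fraction, at 500 and 5000 μg/plate. Revertant colony count expressed as a ratio to the DMSO solvent control; 2-aminoanthracene as positive control.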

Data set [5] in a line: Cmax in BALB/c mouse plasma at 100 mg/kg administered via oral gavage after 0.25 to 24 hrs by LC-MS analysis. In kind it is ADME, organism-based. The arrangement: dose 100 mg/kg, route oral. An outline of the steps: as §1
In data set [6] the target is T1, Nuclear receptor subfamily 1 group I member 3 (Homo sapiens, UniProt Q14994).
T1 sequence (Q14994 whole entry): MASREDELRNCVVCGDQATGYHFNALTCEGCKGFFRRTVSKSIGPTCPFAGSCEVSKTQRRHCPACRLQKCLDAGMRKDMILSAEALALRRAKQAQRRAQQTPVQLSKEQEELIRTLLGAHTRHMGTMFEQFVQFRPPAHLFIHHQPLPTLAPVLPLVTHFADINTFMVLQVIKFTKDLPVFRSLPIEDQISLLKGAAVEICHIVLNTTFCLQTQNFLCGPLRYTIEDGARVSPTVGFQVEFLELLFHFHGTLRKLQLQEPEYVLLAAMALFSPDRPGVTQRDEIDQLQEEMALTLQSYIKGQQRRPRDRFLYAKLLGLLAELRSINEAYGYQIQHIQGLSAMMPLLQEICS
The data set can be described thus: Transactivation of CAR (unknown origin) assessed as upregulation of CYP2B6 at 0.1 to 1 microg/ml. It is filed as ADME. An outline of the steps: (§2)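 Nuclear receptor reporter-gene induction assay, with reporters coupled to PXR, CAR or AhR. Compound was tested at 0.1–1, 3 and 8 μg/mL. Positive controls were rifampin for PXR, CITCO for CAR and 3-methylcholanthrene for AhR.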

The subject of data set [7] is Mycobacterium tuberculosis. The data set can be described thus: Antimycobacterial activity against Mycobacterium tuberculosis H37Rv assessed as growth inhibition at 0.5 times MIC after 7 to 14 days in presence of 0.0313 times MIC of rifampin by alamar blue assay based Bliss synergy model analysis. In kind it is functional. An outline of the steps:
(§3)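 Checkerboard of 2-fold dilutions, 4.0 to 0.0313 × MIC of each drug combined with rifampin. M. tuberculosis H37Rv at 1 × 10^4 CFU per well in 200 μL. Single-drug, blank and full-growth controls included. alamarBlue read-out, percent inhibition calculated. Bliss independence applied to wells below 1 × MIC; Δfaxy > 0 taken as synergy, < 0 as antagonism.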

The nature of data set [8]: AUClast in BALB/c mouse plasma at 100 mg/kg administered via oral gavage after 0.25 to 24 hrs by LC-MS analysis. It is filed as ADME, organism-based. On the set-up: dose 100 mg/kg, time 0.25-24 hr, route oral. An outline of the steps: as §1
Data set [9] in a line: Mean residence time (last) in BALB/c mouse lung at 100 mg/kg administered via oral gavage by LC-MS analysis. In kind it is ADME, organism-based. In short, it runs like this: as §1
In a further data set the target is Cytochrome P450 2C9 (Homo sapiens, UniProt P11712). The data set can be described thus: Inhibition of CYP2C9 (unknown origin). It is filed as ADME.
The test system of data set [10] is Mycobacterium tuberculosis. The experiment in a line: Antimycobacterial activity against Mycobacterium tuberculosis H37Rv infected in BALB/c mouse model assessed as bacterial growth inhibition in lungs at 100 mg/kg administered daily via oral gavage for 5 days per week measured after 28 days post dosage co-treated with 10 mg/kg of rifampin by Bliss synergy model based analysis. In kind it is functional, organism-based. An outline of the steps: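 Female BALB/c mice, 4-6 weeks old, aerosol-infected with H37Rv, day 1 implantation 3.4-log CFU per lung. Treatment from day 14: 100 mg/kg plus rifampin 10 mg/kg by oral gavage, doses at least 1 h apart, daily 5 days/week. Single-drug arms and untreated infected controls included, four mice per group. Lung CFU counted at day 28 of treatment on 7H11 selective agar.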

Data set [11] is described as follows: AUMClast in BALB/c mouse plasma at 100 mg/kg administered via oral gavage after 0.25 to 24 hrs by LC-MS analysis. In kind it is ADME, organism-based. To be noted: in vivo. An outline of the steps:
as §1

Data set [12] has as its target T2, Nuclear receptor subfamily 1 group I member 2 (Homo sapiens, UniProt O75469).
T2 sequence (O75469 whole entry): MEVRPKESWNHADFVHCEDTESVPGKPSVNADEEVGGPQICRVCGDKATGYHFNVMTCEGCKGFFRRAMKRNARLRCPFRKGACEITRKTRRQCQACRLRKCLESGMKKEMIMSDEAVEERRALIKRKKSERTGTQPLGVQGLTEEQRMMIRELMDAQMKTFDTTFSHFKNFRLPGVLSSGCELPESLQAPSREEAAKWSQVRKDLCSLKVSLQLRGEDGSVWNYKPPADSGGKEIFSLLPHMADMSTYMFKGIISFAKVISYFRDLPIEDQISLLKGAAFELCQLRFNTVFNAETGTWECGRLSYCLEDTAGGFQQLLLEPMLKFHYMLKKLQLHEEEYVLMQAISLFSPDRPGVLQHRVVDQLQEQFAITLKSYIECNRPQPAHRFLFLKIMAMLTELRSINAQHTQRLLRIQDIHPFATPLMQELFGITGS
The experiment in a line: Transactivation of PXR (unknown origin) assessed as upregulation of CYP3A4 at 0.1 to 1 microg/ml. It is filed as ADME. In short, it runs like this:
as §2

Data set [13] relates to Mycobacterium tuberculosis. The experiment in a line: Antimycobacterial activity against Mycobacterium tuberculosis H37Rv assessed as growth inhibition at 0.0313 times MIC after 7 to 14 days in presence of 0.5 times MIC of rifampin by alamar blue assay based by Bliss synergy model analysis. In kind it is functional. An outline of the steps:
as §3

A short description of data set [14]: AUMClast in BALB/c mouse lung at 100 mg/kg administered via oral gavage after 0.25 to 24 hrs by LC-MS analysis. In kind it is ADME, organism-based. The settings on record: in vivo. An outline of the steps:
as §1

The target of the next data set is Cytochrome P450 3A4 (Homo sapiens, UniProt P08684). The data set can be described thus: Inhibition of CYP3A4 (unknown origin). It is filed as ADME.
In data set [15] the target is Voltage-gated inwardly rectifying potassium channel KCNH2 (Homo sapiens, UniProt Q12809). The data set can be described thus: Inhibition of human ERG.
Data set [16] can be described thus: Mutagenicity in Salmonella typhimurium TA98. It is filed as toxicity. The settings on record: salmonella enterica subsp. enterica serovar typhimurium.
Data set [17] concerns Mycobacterium tuberculosis. The data set can be described thus: Antimycobacterial activity against Mycobacterium tuberculosis H37Rv infected in BALB/c mouse model assessed as reduction in CFU counts in lung at 100 mg/kg administered daily via oral gavage for 5 days per week measured after 28 days post dosage relative to control. In kind it is functional. An outline of the steps:
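Female BALB/c mice, 4-6 weeks old, aerosol-infected with H37Rv (about 10^3 CFU); five mice taken on day 1 for lung implantation CFU. From day 1, 12.5, 25, 50 or 100 mg/kg in 0.5% carboxymethylcellulose by daily oral gavage, 5 days/week. Ethambutol 100 mg/kg as positive control, untreated infected mice as negative, 5 mice per group. Lung homogenates plated on 7H11 selective agar on days 14 and 28.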

Sequence of Cytochrome P450 3A4 (P08684 whole entry): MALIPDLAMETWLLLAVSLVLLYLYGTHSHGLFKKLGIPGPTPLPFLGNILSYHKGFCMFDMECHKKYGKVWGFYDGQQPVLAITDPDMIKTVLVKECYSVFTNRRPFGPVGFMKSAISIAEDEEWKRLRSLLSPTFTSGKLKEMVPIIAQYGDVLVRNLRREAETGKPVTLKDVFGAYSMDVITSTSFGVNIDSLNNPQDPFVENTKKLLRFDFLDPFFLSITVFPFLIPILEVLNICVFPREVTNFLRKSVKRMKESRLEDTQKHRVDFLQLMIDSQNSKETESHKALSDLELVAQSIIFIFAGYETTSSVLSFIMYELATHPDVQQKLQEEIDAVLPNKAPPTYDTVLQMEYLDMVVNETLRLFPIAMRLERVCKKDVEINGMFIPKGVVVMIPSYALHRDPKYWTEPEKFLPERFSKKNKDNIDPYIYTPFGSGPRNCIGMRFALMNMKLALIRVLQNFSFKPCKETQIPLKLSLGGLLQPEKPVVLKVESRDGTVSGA
Sequence of Cytochrome P450 2C9 (P11712 whole entry): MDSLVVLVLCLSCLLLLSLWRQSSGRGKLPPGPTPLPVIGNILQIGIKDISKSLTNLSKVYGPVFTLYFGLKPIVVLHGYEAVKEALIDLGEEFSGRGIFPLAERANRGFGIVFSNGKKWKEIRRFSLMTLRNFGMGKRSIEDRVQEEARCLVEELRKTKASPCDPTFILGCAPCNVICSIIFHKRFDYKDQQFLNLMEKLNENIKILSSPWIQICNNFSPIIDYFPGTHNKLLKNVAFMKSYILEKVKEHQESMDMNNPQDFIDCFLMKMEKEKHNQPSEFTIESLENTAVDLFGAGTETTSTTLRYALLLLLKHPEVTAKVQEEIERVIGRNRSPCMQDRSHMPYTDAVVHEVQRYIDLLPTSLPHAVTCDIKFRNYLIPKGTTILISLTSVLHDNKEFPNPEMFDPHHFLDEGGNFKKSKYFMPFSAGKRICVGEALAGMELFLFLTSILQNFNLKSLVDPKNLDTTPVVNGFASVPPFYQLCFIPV
Sequence of Voltage-gated inwardly rectifying potassium channel KCNH2 (Q12809 whole entry): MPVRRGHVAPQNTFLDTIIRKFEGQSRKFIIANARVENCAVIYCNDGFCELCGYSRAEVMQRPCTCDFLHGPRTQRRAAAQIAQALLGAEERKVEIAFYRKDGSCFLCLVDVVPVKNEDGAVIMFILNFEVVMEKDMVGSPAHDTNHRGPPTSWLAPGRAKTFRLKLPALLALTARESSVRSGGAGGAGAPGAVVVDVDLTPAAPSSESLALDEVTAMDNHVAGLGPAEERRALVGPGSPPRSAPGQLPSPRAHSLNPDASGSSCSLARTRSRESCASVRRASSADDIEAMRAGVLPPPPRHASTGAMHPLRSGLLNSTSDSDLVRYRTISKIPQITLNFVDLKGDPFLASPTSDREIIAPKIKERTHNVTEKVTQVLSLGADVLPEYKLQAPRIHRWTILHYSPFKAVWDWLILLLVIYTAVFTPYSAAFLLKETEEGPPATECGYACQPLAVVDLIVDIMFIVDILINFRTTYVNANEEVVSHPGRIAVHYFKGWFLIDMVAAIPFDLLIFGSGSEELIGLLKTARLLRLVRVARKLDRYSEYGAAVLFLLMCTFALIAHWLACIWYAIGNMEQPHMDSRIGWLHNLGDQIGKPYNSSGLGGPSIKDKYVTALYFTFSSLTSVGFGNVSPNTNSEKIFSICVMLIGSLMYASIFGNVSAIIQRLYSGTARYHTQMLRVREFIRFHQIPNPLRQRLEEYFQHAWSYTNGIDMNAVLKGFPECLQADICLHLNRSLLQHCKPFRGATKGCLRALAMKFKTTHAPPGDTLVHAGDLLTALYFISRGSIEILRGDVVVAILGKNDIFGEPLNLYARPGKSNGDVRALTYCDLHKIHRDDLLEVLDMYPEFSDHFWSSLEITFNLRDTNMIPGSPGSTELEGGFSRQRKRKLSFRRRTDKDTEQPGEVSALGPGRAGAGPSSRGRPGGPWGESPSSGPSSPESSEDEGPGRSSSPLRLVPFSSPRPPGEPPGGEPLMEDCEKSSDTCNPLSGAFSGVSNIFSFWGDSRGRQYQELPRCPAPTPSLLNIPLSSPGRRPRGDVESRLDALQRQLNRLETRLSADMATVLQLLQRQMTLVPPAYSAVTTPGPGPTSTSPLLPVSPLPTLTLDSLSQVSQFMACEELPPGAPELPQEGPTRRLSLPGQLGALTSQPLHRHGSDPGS

For `C[C@@H]1[C@H]2C[C@@H](C[C@H]1NC(=O)c1cc3c(F)cc(F)cc3[nH]1)C2(C)C`, the result in data set [1] and in data set [10] was Active. Further, the values for the Cmax in [2] and in data set [5] were 3500 ng/g and 1710 ng/mL, respectively. The Activity entry in [3] is recorded as “Non-Toxic”; in [6], “Not Active”; in [12] it was “Not Active”; in data set [16], “Non-Toxic”; in data set [17], 2.12 log10CFU. Also, in data set [4], the “fold change (FC)” value turned out to be 2. For the same molecule, the “growth inhibition (GI)” value in data set [7] amounted to 99.2%; in [13] it was 90.5%. In data set [8], the AUC(0-t) is 18900 ng·h/mL. The same molecule returned an MRT last in [9] of 8.49 h. The entries for the “inhibition (INH)” value at Cytochrome P450 2C9 and against Cytochrome P450 3A4 were -5.2% and -6.7%, respectively. Further, the results for the AUMClast in data set [11] and in [14] were 137 hr.hr.ug/ml and 433 hr2.ug/g, respectively. This molecule registered an IC50 in data set [15] of more than 30 µM.
